From ChEMBL document CHEMBL3232816, “Substituted E-3-(3-indolylmethylene)1,3-dihydroindol-2-ones with antiproliferative activity. Study of the effects on HL-60 leukemia cells” (2014)

What was measured:
Format in all cases: functional
[1] = Cytotoxicity against human ovarian cancer cells after 48 hrs; conditions: Cancer cell lines
Outline: (§1)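 NCI 60-line panel. Compounds were dissolved in DMSO and tested at five 10-fold dilutions, the highest 10^-4 M (10^-3 M where footnoted), over 48 h of incubation. The readouts were GI50, TGI and LC50 in μM, with the panel mean also given. Only compounds passing a 10^-5 M single-dose prescreen were tested; some were repeated and averaged over two experiments.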

[2] = Cytotoxicity against human prostate cancer cells after 48 hrs; conditions: Cancer cell lines; for CC50: read-out: LC50 (the source's name); outline: as §1
[3] = Cytotoxicity against human renal cancer cells after 48 hrs; conditions: Cancer cell lines; outline: as §1
[4] = Cytotoxicity against human leukemia cells after 48 hrs; conditions: for GI50 / TGI: Leukemia cell; outline: as §1
[5] = Cytotoxicity against human NSCLC cells after 48 hrs; outline: as §1
[6] = Cytotoxicity against human breast cancer cells after 48 hrs; conditions: Cancer cell lines; for CC50: read-out: LC50 (the source's name); outline: as §1
[7] = Cytotoxicity against human CNS cancer cells after 48 hrs; conditions: Cancer cell lines; for CC50: read-out: LC50 (the source's name); outline: as §1
[8] = Cytotoxicity against human melanoma cells after 48 hrs; conditions: Melanoma cell; outline: as §1
[9] = Cytotoxicity against human colon cancer cells after 48 hrs; conditions: Cancer cell lines; for CC50: read-out: LC50 (the source's name); outline: as §1

Structure (SMILES): COc1cc2c(cc1C)NC(=O)/C2=C/c1c(Cl)n(Cc2cc(OC)c(OC)c(OC)c2)c2cc(C)c(OC)cc12
- GI50 [1]: 30.9 µM
- GI50 [2]: 5.5 µM
- TGI [2]: 87.1 µM
- GI50 [3]: 38.9 µM
- GI50 [4]: 3.24 µM
- TGI [4]: 42.7 µM
- GI50 [5]: 11 µM
- TGI [5]: 66.1 µM
- GI50 [6]: 10 µM
- GI50 [7]: 49 µM
- GI50 [8]: 25.1 µM
- GI50 [9]: 16.6 µM

Structure (SMILES): COc1ccc2c(c1)/C(=C\c1c(Cl)n(Cc3cc(OC)c(OC)c(OC)c3)c3cc(C)c(OC)cc13)C(=O)N2
- GI50 [1]: 33.1 µM
- GI50 [2]: 14.5 µM
- TGI [2]: 95.5 µM
- GI50 [3]: 29.5 µM
- GI50 [4]: 6.17 µM
- TGI [4]: 77.6 µM
- GI50 [5]: 20.4 µM
- TGI [5]: 97.7 µM
- GI50 [6]: 10.2 µM
- TGI [6]: 57.5 µM
- GI50 [7]: 16.2 µM
- TGI [7]: 75.9 µM
- GI50 [8]: 14.8 µM
- TGI [8]: 75.9 µM
- GI50 [9]: 11 µM
- TGI [9]: 85.1 µM

Structure (SMILES): COc1ccc(OC)c2c1NC(=O)/C2=C/c1c(Cl)[nH]c2ccccc12
- GI50 [1]: 2.51 µM
- LC50 [1]: 41.7 µM
- TGI [1]: 15.1 µM
- GI50 [2]: 3.47 µM
- TGI [2]: 19.9 µM
- CC50 [2]: 51.3 µM
- GI50 [3]: 3.39 µM
- LC50 [3]: 53.7 µM
- TGI [3]: 16.2 µM
- GI50 [4]: 1.51 µM
- TGI [4]: 56.2 µM
- GI50 [5]: 3.55 µM
- LC50 [5]: 74.1 µM
- TGI [5]: 22.4 µM
- GI50 [6]: 1.62 µM
- TGI [6]: 12.6 µM
- CC50 [6]: 64.6 µM
- GI50 [7]: 2.75 µM
- TGI [7]: 13.5 µM
- CC50 [7]: 44.7 µM
- GI50 [8]: 3.39 µM
- LC50 [8]: 46.8 µM
- TGI [8]: 16.2 µM
- GI50 [9]: 2.24 µM
- TGI [9]: 8.91 µM
- CC50 [9]: 33.9 µM

Structure (SMILES): COc1cc2c(/C=C3/C(=O)Nc4ccc(O)cc43)c(Cl)n(Cc3cc(OC)c(OC)c(OC)c3)c2cc1C
- GI50 [1]: 2.34 µM
- TGI [1]: 43.6 µM
- GI50 [2]: 2.29 µM
- TGI [2]: 50.1 µM
- GI50 [3]: 2.75 µM
- TGI [3]: 33.1 µM
- GI50 [4]: 1.41 µM
- TGI [4]: 18.6 µM
- GI50 [5]: 2.4 µM
- TGI [5]: 32.4 µM
- GI50 [6]: 1.41 µM
- TGI [6]: 34.7 µM
- GI50 [7]: 2.04 µM
- TGI [7]: 34.7 µM
- GI50 [8]: 1.45 µM
- TGI [8]: 11.5 µM
- GI50 [9]: 2.29 µM
- TGI [9]: 49 µM

Structure (SMILES): COc1cc2c(c(OC)c1OC)/C(=C\c1c(Cl)[nH]c3ccccc13)C(=O)N2
- GI50 [1]: 1.51 µM
- LC50 [1]: 77.6 µM
- TGI [1]: 9.77 µM
- GI50 [2]: 1.17 µM
- TGI [2]: 5.5 µM
- GI50 [3]: 1.35 µM
- LC50 [3]: 36.3 µM
- TGI [3]: 5.37 µM
- LC50 (concentration giving 50% net cell kill) [4]: 42.7 µM
- GI50 [4]: 0.55 µM
- TGI [4]: 7.08 µM
- GI50 [5]: 1.86 µM
- LC50 [5]: 67.6 µM
- TGI [5]: 9.12 µM
- GI50 [6]: 1.62 µM
- TGI [6]: 8.13 µM
- CC50 [6]: 66.1 µM
- GI50 [7]: 1.58 µM
- TGI [7]: 6.31 µM
- CC50 [7]: 35.5 µM
- GI50 [8]: 1.86 µM
- LC50 [8]: 30.9 µM
- TGI [8]: 6.61 µM
- GI50 [9]: 1.29 µM
- TGI [9]: 4.27 µM
- CC50 [9]: 18.2 µM

Structure (SMILES): COc1cc2c(/C=C3/C(=O)Nc4cccc(Cl)c43)c(Cl)n(Cc3cc(OC)c(OC)c(OC)c3)c2cc1C
- GI50 [1]: 3.98 µM
- LC50 [1]: 66.1 µM
- TGI [1]: 22.9 µM
- GI50 [2]: 1.91 µM
- TGI [2]: 5.13 µM
- CC50 [2]: 17.4 µM
- GI50 [3]: 3.24 µM
- LC50 [3]: 45.7 µM
- TGI [3]: 11.8 µM
- LC50 (concentration giving 50% net cell kill) [4]: 51.3 µM
- GI50 [4]: 2.45 µM
- TGI [4]: 14.1 µM
- GI50 [5]: 3.24 µM
- LC50 [5]: 47.9 µM
- TGI [5]: 12 µM
- GI50 [6]: 2.95 µM
- TGI [6]: 15.1 µM
- CC50 [6]: 61.7 µM
- GI50 [7]: 3.02 µM
- TGI [7]: 12.6 µM
- CC50 [7]: 40.7 µM
- GI50 [8]: 2.88 µM
- LC50 [8]: 51.3 µM
- TGI [8]: 8.91 µM
- GI50 [9]: 2.88 µM
- TGI [9]: 10 µM
- CC50 [9]: 51.3 µM

Structure (SMILES): COc1cc2c(/C=C3/C(=O)Nc4ccc(Cl)cc43)c(Cl)n(Cc3cc(OC)c(OC)c(OC)c3)c2cc1C
- GI50 [1]: 3.72 µM
- LC50 [1]: 39.8 µM
- TGI [1]: 13.8 µM
- GI50 [2]: 1.78 µM
- TGI [2]: 3.89 µM
- CC50 [2]: 8.91 µM
- GI50 [3]: 2.95 µM
- LC50 [3]: 18.6 µM
- TGI [3]: 7.24 µM
- LC50 (concentration giving 50% net cell kill) [4]: 15.8 µM
- GI50 [4]: 1.86 µM
- TGI [4]: 4.79 µM
- GI50 [5]: 2.29 µM
- LC50 [5]: 16.2 µM
- TGI [5]: 5.89 µM
- GI50 [6]: 2.09 µM
- TGI [6]: 5.5 µM
- CC50 [6]: 22.4 µM
- GI50 [7]: 2.34 µM
- TGI [7]: 6.03 µM
- CC50 [7]: 23.4 µM
- GI50 [8]: 2.29 µM
- LC50 [8]: 17.8 µM
- TGI [8]: 5.75 µM
- GI50 [9]: 2.19 µM
- TGI [9]: 5.62 µM
- CC50 [9]: 29.5 µM
